Results as given in ChEMBL document CHEMBL1129477, “Structure-activity relationships of the quinolone antibacterials against mycobacteria: effect of structural changes at N-1 and C-7” (J Med Chem, 1996).
Values after ≈ are worked out from the molar mass of the structure shown.

Columns and labels:
Format in all cases: functional
[1] = test system: Mycolicibacterium fortuitum; assay: Anti-bacterial activity tested against Mycobacterium fortuitum (ATCG 6841)
Staphylococcus aureus = assay: Anti-bacterial activity was tested against Gram-positive SA-13 bacterium
In short: (§1)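 Standard microtitration MIC determination (µg/mL) against four representative Gram-negative and Gram-positive bacterial strains.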

Escherichia coli = assay: Anti-bacterial activity was tested against Gram-negative EC-1 bacterium; in short: as §1
Streptococcus pyogenes = assay: Anti-bacterial activity tested against Gram-positive SP1-1 bacterium; in short: as §1
Pseudomonas aeruginosa = assay: Anti-bacterial activity tested against Gram-negative PA-7 bacterium; in short: as §1
[2] = test system: Mycolicibacterium smegmatis; assay: Anti-bacterial activity tested against Mycobacterium smegmatis (ATCG 19420)

MIC [1] [µg/mL]	MIC (Staphylococcus aureus) [µg/mL]	MIC (Escherichia coli) [µg/mL]	MIC (Streptococcus pyogenes) [µg/mL]	MIC (Pseudomonas aeruginosa) [µg/mL]	MIC [2] [µg/mL]	Compound
1 (≈ 2.9 µM)	3.1 (≈ 8.98 µM)	0.4 (≈ 1.16 µM)	1.6 (≈ 4.63 µM)	1.6 (≈ 4.63 µM)	1 (≈ 2.9 µM)	NC1CCN(c2cc3c(cc2F)c(=O)c(C(=O)O)cn3C2CCC2)C1 (stereo unspecified)
1 (≈ 2.18 µM)	0.4 (≈ 0.871 µM)	0.8 (≈ 1.74 µM)	3.1 (≈ 6.75 µM)	3.1 (≈ 6.75 µM)	2 (≈ 4.35 µM)	CCCCN1CCN(c2cc3c(cc2F)c(=O)c(C(=O)O)cn3-c2ccc(F)cc2F)CC1
0.13 (≈ 0.374 µM)	0.8 (≈ 2.3 µM)	0.4 (≈ 1.15 µM)	> 3.1	3.1 (≈ 8.92 µM)	1 (≈ 2.88 µM)	CCn1cc(C(=O)O)c(=O)c2cc(F)c(N3CC(C)NC(C)C3)cc21 (stereo unspecified)
2 (≈ 5.36 µM)	0.8 (≈ 2.14 µM)	0.8 (≈ 2.14 µM)	1.6 (≈ 4.28 µM)	3.1 (≈ 8.3 µM)	4 (≈ 10.7 µM)	CNCC1CCN(c2cc3c(cc2F)c(=O)c(C(=O)O)cn3C2CCC2)C1 (stereo unspecified)
0.06 (≈ 0.16 µM)	0.4 (≈ 1.07 µM)	0.2 (≈ 0.533 µM)	> 3.1	1.6 (≈ 4.26 µM)	0.06 (≈ 0.16 µM)	CC1CN(c2cc3c(cc2F)c(=O)c(C(=O)O)cn3C(C)(C)C)CC(C)N1 (stereo unspecified)
0.25 (≈ 0.579 µM)	0.4 (≈ 0.927 µM)	0.4 (≈ 0.927 µM)	0.8 (≈ 1.85 µM)	3.1 (≈ 7.19 µM)	1 (≈ 2.32 µM)	CCC1CN(c2cc3c(cc2F)c(=O)c(C(=O)O)cn3-c2ccc(F)cc2F)CCN1 (stereo unspecified)
0.25 (≈ 0.72 µM)	0.2 (≈ 0.576 µM)	0.1 (≈ 0.288 µM)	3.1 (≈ 8.92 µM)	1.6 (≈ 4.61 µM)	0.5 (≈ 1.44 µM)	CCN1CCN(c2cc3c(cc2F)c(=O)c(C(=O)O)cn3CC)CC1
1 (≈ 3.13 µM)	1.6 (≈ 5.01 µM)	0.4 (≈ 1.25 µM)	0.8 (≈ 2.51 µM)	0.8 (≈ 2.51 µM)	4 (≈ 12.5 µM)	CCn1cc(C(=O)O)c(=O)c2cc(F)c(N3CCC(N)C3)cc21 (stereo unspecified)
0.13 (≈ 0.362 µM)	0.8 (≈ 2.23 µM)	0.1 (≈ 0.278 µM)	0.8 (≈ 2.23 µM)	0.8 (≈ 2.23 µM)	0.25 (≈ 0.696 µM)	CCC1CN(c2cc3c(cc2F)c(=O)c(C(=O)O)cn3C2CC2)CCN1 (stereo unspecified)
0.5 (≈ 1.44 µM)	3.1 (≈ 8.92 µM)	0.8 (≈ 2.3 µM)	> 3.1	3.1 (≈ 8.92 µM)	2 (≈ 5.76 µM)	CC1CN(c2cc3c(cc2F)c(=O)c(C(=O)O)cn3C(C)C)CCN1 (stereo unspecified)
1 (≈ 3 µM)	3.1 (≈ 9.3 µM)	0.2 (≈ 0.6 µM)	> 3.1	> 3.1	2 (≈ 6 µM)	CCn1cc(C(=O)O)c(=O)c2cc(F)c(N3CCNC(C)C3)cc21 (stereo unspecified)
0.25 (≈ 0.696 µM)	3.1 (≈ 8.63 µM)	0.4 (≈ 1.11 µM)	> 3.1	1.6 (≈ 4.45 µM)	1 (≈ 2.78 µM)	CC1CN(c2cc3c(cc2F)c(=O)c(C(=O)O)cn3C2CCC2)CCN1 (stereo unspecified)
1 (≈ 2.77 µM)	3.1 (≈ 8.58 µM)	1.6 (≈ 4.43 µM)	> 3.1	> 3.1	4 (≈ 11.1 µM)	CCN1CCN(c2cc3c(cc2F)c(=O)c(C(=O)O)cn3C(C)C)CC1
1 (≈ 2.58 µM)	0.4 (≈ 1.03 µM)	0.2 (≈ 0.516 µM)	1.6 (≈ 4.13 µM)	1.6 (≈ 4.13 µM)	0.25 (≈ 0.645 µM)	CC(C)CN1CCN(c2cc3c(cc2F)c(=O)c(C(=O)O)cn3C2CC2)CC1
0.25 (≈ 0.645 µM)	0.4 (≈ 1.03 µM)	0.4 (≈ 1.03 µM)	1.6 (≈ 4.13 µM)	3.1 (≈ 8 µM)	0.5 (≈ 1.29 µM)	CC(C)NCC1CCN(c2cc3c(cc2F)c(=O)c(C(=O)O)cn3C2CC2)C1 (stereo unspecified)
0.13 (≈ 0.322 µM)	0.05 (≈ 0.124 µM)	0.03 (≈ 0.0744 µM)	0.1 (≈ 0.248 µM)	0.2 (≈ 0.496 µM)	0.13 (≈ 0.322 µM)	NC1CCN(c2cc3c(cc2F)c(=O)c(C(=O)O)cn3-c2ccc(F)cc2F)C1 (stereo unspecified)
0.25 (≈ 0.696 µM)	0.2 (≈ 0.556 µM)	0.2 (≈ 0.556 µM)	0.1 (≈ 0.278 µM)	0.8 (≈ 2.23 µM)	0.5 (≈ 1.39 µM)	CNCC1CCN(c2cc3c(cc2F)c(=O)c(C(=O)O)cn3C2CC2)C1 (stereo unspecified)
0.5 (≈ 1.16 µM)	0.2 (≈ 0.464 µM)	0.4 (≈ 0.927 µM)	0.8 (≈ 1.85 µM)	1.6 (≈ 3.71 µM)	1 (≈ 2.32 µM)	CCN1CCN(c2cc3c(cc2F)c(=O)c(C(=O)O)cn3-c2ccc(F)cc2F)CC1
0.06 (≈ 0.173 µM)	0.4 (≈ 1.15 µM)	0.2 (≈ 0.576 µM)	0.4 (≈ 1.15 µM)	0.4 (≈ 1.15 µM)	0.13 (≈ 0.374 µM)	CC(C)(C)n1cc(C(=O)O)c(=O)c2cc(F)c(N3CCC(N)C3)cc21 (stereo unspecified)
0.25 (≈ 0.579 µM)	0.4 (≈ 0.927 µM)	0.4 (≈ 0.927 µM)	0.8 (≈ 1.85 µM)	0.8 (≈ 1.85 µM)	0.5 (≈ 1.16 µM)	CC1CN(c2cc3c(cc2F)c(=O)c(C(=O)O)cn3-c2ccc(F)cc2F)CC(C)N1 (stereo unspecified)
0.06 (≈ 0.174 µM)	0.2 (≈ 0.579 µM)	0.05 (≈ 0.145 µM)	1.6 (≈ 4.63 µM)	0.4 (≈ 1.16 µM)	0.25 (≈ 0.724 µM)	CN1CCN(c2cc3c(cc2F)c(=O)c(C(=O)O)cn3C2CC2)CC1

Compound	MIC [1] [µg/mL]	MIC (Staphylococcus aureus) [µg/mL]	MIC (Escherichia coli) [µg/mL]	MIC (Streptococcus pyogenes) [µg/mL]	MIC (Pseudomonas aeruginosa) [µg/mL]	MIC [2] [µg/mL]
CC(C)n1cc(C(=O)O)c(=O)c2cc(F)c(N3CCNCC3)cc21	1 (≈ 3 µM)	> 3.1	0.8 (≈ 2.4 µM)	> 3.1	1.6 (≈ 4.8 µM)	4 (≈ 12 µM)
O=C(O)c1cn(C2CC2)c2cc(N3CCNCC3)c(F)cc2c1=O [CIPROFLOXACIN]	0.06 (≈ 0.181 µM)			0.4 (≈ 1.21 µM)	0.2 (≈ 0.604 µM)	0.25 (≈ 0.754 µM)
